Test results from ChEMBL document CHEMBL1123920, “Leukotriene D4 antagonists and 5-lipoxygenase inhibitors. Synthesis of benzoheterocyclic [(methoxyphenyl)amino]oxoalkanoic acid esters” (J Med Chem, 1987).
pIC50: −log10 of the molar value. Each block holds one compound with its values, some of them ahead of it.

Tests used:
[1] = molecular target: T1, Polyunsaturated fatty acid 5-lipoxygenase (Rattus norvegicus, UniProt P12527); assay: (§1) Ability to inhibit Lipoxygenase in vitro was determined
T1 sequence (P12527 whole entry): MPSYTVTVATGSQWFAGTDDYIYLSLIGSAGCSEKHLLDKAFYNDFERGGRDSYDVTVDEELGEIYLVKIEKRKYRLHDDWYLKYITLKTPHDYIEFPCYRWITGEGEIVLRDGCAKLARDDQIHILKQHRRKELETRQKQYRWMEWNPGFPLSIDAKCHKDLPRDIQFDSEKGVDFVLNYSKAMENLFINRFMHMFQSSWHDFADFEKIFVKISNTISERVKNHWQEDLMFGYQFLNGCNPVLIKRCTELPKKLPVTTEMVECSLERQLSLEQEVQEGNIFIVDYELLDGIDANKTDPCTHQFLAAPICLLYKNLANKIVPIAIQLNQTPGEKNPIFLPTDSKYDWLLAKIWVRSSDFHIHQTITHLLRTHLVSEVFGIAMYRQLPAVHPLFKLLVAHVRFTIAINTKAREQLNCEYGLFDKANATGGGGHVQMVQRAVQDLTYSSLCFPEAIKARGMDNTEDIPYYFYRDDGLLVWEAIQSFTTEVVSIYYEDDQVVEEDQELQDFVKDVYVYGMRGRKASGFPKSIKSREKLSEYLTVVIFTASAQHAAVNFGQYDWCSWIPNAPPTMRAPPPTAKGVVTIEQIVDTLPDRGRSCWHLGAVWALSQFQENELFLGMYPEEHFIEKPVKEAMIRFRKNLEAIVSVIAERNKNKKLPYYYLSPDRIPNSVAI

Cavia porcellus = assay: Ability to inhibit the Ovalbumin induced bronchospasm in guinea pig was determined in vivo at a dose of 50 mg/kg id; type: functional; details: route intraduodenal
Method in brief: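 Guinea pigs were challenged with LTD4 or ovalbumin to induce bronchospasm, and test agent was given intraduodenally. Read-out is percent inhibition of bronchospasm. Significance uses a two-tailed Student's t test (p < 0.05). N is the number of treated animals.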

[2] = molecular target: T2, Polyunsaturated fatty acid 5-lipoxygenase (Rattus norvegicus) (UniProt P12527); assay: Ability to inhibit the rat Lipoxygenase in vitro was determined; NA is <50% inhibition at 100 uM
T2 sequence (whole entry): T1 sequence (P12527 whole entry)
Method in brief: (§2)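 Source is rat polymorphonuclear leukocyte (PMN) 5-lipoxygenase. IC50 values come from nonlinear regression analysis, significant at p < 0.05.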

[3] = tested on: Cysteinyl leukotriene receptor (Cavia porcellus); assay: Inhibition of LTD4 induced bronchospasm in guinea pig was determined in at 50 mg/kg i.d.
[4] = molecular target: T2, Polyunsaturated fatty acid 5-lipoxygenase (Rattus norvegicus); assay: Ability to inhibit Lipoxygenase in vitro was determined; NA is <50% inhibition at 100 uM; method in brief: as §2
Rattus norvegicus [5] = organism: Rattus norvegicus; assay: Tested for metabolic activation counted as mean number of revertants in strains TA98, TA100, TA1535, and TA1538, three plates per treatment at 0.005 mg per plate, with activation provided by S-9 rat liver homogenates in Ames test; type: functional, organism-based
Rattus norvegicus [6] = organism: Rattus norvegicus; assay: Tested for metabolic activation counted as mean number of revertants in strains TA98, TA100, TA1535, and TA1538, three plates per treatment at 0.05 mg per plate, with activation provided by S-9 rat liver homogenates in Ames test; type: functional, organism-based
Rattus norvegicus [7] = organism: Rattus norvegicus; assay: Tested for metabolic activation counted as mean number of revertants in strains TA98, TA100, TA1535, and TA1538, three plates per treatment at 0.5 mg per plate, with activation provided by S-9 rat liver homogenates in Ames test; type: functional, organism-based
Rattus norvegicus [8] = organism: Rattus norvegicus; assay: Tested for metabolic activation counted as mean number of revertants in strains TA98, TA100, TA1535, and TA1538, three plates per treatment at 0.15 mg per plate, without activation in the absence of S-9 rat liver homogenates in Ames test; type: functional, organism-based
Rattus norvegicus [9] = organism: Rattus norvegicus; assay: Tested for metabolic activation counted as mean number of revertants in strains TA98, TA100, TA1535, and TA1538, three plates per treatment at 0.005 mg per plate, without activation in the absence of S-9 rat liver homogenates in Ames test; type: functional, organism-based
Rattus norvegicus [10] = organism: Rattus norvegicus; assay: Tested for metabolic activation counted as mean number of revertants in strains TA98, TA100, TA1535, and TA1538, three plates per treatment at 0.015 mg per plate, without activation in the absence of S-9 rat liver homogenates in Ames test; type: functional, organism-based
Rattus norvegicus [11] = organism: Rattus norvegicus; assay: Tested for metabolic activation counted as mean number of revertants in strains TA98, TA100, TA1535, and TA1538, three plates per treatment at 0.15 mg per plate, with activation provided by S-9 rat liver homogenates in Ames test; type: functional, organism-based
Rattus norvegicus [12] = organism: Rattus norvegicus; assay: Tested for metabolic activation counted as mean number of revertants in strains TA98, TA100, TA1535, and TA1538, three plates per treatment at 0.05 mg per plate, without activation in the absence of S-9 rat liver homogenates in Ames test; type: functional, organism-based
Rattus norvegicus [13] = organism: Rattus norvegicus; assay: Tested for metabolic activation counted as mean number of revertants in strains TA98, TA100, TA1535, and TA1538, three plates per treatment at 0.015 mg per plate, with activation provided by S-9 rat liver homogenates in Ames test; type: functional, organism-based
Rattus norvegicus [14] = organism: Rattus norvegicus; assay: Tested for metabolic activation counted as mean number of revertants in strains TA98, TA100, TA1535, and TA1538, three plates per treatment at 2.0 mg per plate, with activation provided by S-9 rat liver homogenates in Ames test; type: functional, organism-based
Rattus norvegicus [15] = organism: Rattus norvegicus; assay: Tested for metabolic activation counted as mean number of revertants in strains TA98, TA100, TA1535, and TA1538, three plates per treatment at 0.2 mg per plate, with activation provided by S-9 rat liver in Ames test; type: functional
Rattus norvegicus [16] = organism: Rattus norvegicus; assay: Tested for metabolic activation counted as mean number of revertants in strains TA98, TA100, TA1535, and TA1538, three plates per treatment at 2.0 mg per plate, without activation in the absence of S-9 rat liver homogenates in Ames test; type: functional, organism-based
Rattus norvegicus [17] = organism: Rattus norvegicus; assay: Tested for metabolic activation counted as mean number of revertants in strains TA98, TA100, TA1535, and TA1538, three plates per treatment at 0.2 mg per plate, without activation in the absence of S-9 rat liver homogenates in Ames test; type: functional, organism-based
Rattus norvegicus [18] = organism: Rattus norvegicus; assay: Tested for metabolic activation counted as mean number of revertants in three plates per treatment at 0.06 mg per plate, with activation provided by S-9 rat liver homogenates in Ames test; type: functional, organism-based
Rattus norvegicus [19] = organism: Rattus norvegicus; assay: Tested for metabolic activation counted as mean number of revertants in strains TA98, TA100, TA1535, and TA1538, three plates per treatment at 0.02 mg per plate, without activation in the absence of S-9 rat liver homogenates in Ames test; type: functional, organism-based
Rattus norvegicus [20] = organism: Rattus norvegicus; assay: Tested for metabolic activation counted as mean number of revertants in three plates per treatment at 0.02 mg per plate, with activation provided by S-9 rat liver homogenates in Ames test; type: functional, organism-based
Rattus norvegicus [21] = organism: Rattus norvegicus; assay: Tested for metabolic activation counted as mean number of revertants in strains TA98, TA100, TA1535, and TA1538, three plates per treatment at 0.6 mg per plate, with activation provided by S-9 rat liver in Ames test; type: functional
Rattus norvegicus [22] = organism: Rattus norvegicus; assay: Tested for metabolic activation counted as mean number of revertants in strains TA98, TA100, TA1535, and TA1538, three plates per treatment at 0.6 mg per plate, without activation in the absence of S-9 rat liver homogenates in Ames test; type: functional, organism-based
Rattus norvegicus [23] = organism: Rattus norvegicus; assay: Tested for metabolic activation counted as mean number of revertants in strains TA98, TA100, TA1535, and TA1538, three plates per treatment at 0.06 mg per plate, without activation in the absence of S-9 rat liver homogenates in Ames test; type: functional, organism-based
[24] = molecular target: T1, Polyunsaturated fatty acid 5-lipoxygenase; assay: Ability to inhibit the rat Lipoxygenase in vitro was determined; method in brief: as §2
[25] = molecular target: T1, Polyunsaturated fatty acid 5-lipoxygenase; assay: as §1; method in brief: as §2; remark: listed apart in the source

SMILES: COC(=O)CCC(=O)Nc1cccc(OCc2cc3ccccc3o2)c1
pIC50 [1]: 4.75
inhibition in vivo at 50 mg/kg (Cavia porcellus): 12%

SMILES: Cn1c(COc2cccc(NC(=O)CCC(=O)O)c2)nc2ccccc21
inhibition [2]: < 50%

SMILES: COC(=O)CCC(=O)N(O)c1cccc(OCc2nc3ccccc3s2)c1
pIC50 [1]: 6.44
inhibition in vivo at 50 mg/kg (Cavia porcellus): 6%
inhibition [3]: 79%

SMILES: Cn1c(COc2cccc(N3C(=O)CCC3=O)c2)nc2ccccc21
inhibition [4]: < 50%

SMILES: COC(=O)C1CC(=O)N(c2cccc(OCc3nc4ccccc4s3)c2)C1 (centres undefined)
pIC50 [1]: 4.85

SMILES: O=C1CCC(=O)N1c1cccc(OCc2ccc3ccccc3n2)c1
Mean no. of revertants (Rattus norvegicus [5]): 5
Mean no. of revertants (Rattus norvegicus [6]): 7
Mean no. of revertants (Rattus norvegicus [7]): 45
inhibition in vivo at 50 mg/kg (Cavia porcellus): 26%
inhibition [4]: < 50%
Mean no. of revertants (Rattus norvegicus [8]): 43
Mean no. of revertants (Rattus norvegicus [9]): 6
Mean no. of revertants (Rattus norvegicus [10]): 9
Mean no. of revertants (Rattus norvegicus [11]): 8
Mean no. of revertants (Rattus norvegicus [12]): 12
Mean no. of revertants (Rattus norvegicus [13]): 7

SMILES: COC(=O)CCC(=O)Nc1cccc(OCc2nc3ccccc3o2)c1
inhibition in vivo at 50 mg/kg (Cavia porcellus): -65%
pIC50 [25]: 4.16

Now from value to compound, other results behind:

inhibition [3]: 97%
SMILES: COC(=O)CCC(=O)N(O)c1cccc(OCc2ccc3ccccc3n2)c1
Mean no. of revertants (Rattus norvegicus [5]): 13
Mean no. of revertants (Rattus norvegicus [6]): 16
Mean no. of revertants (Rattus norvegicus [7]): 716
inhibition in vivo at 50 mg/kg (Cavia porcellus): 76%
Mean no. of revertants (Rattus norvegicus [8]): 31
Mean no. of revertants (Rattus norvegicus [9]): 15
Mean no. of revertants (Rattus norvegicus [10]): 9
Mean no. of revertants (Rattus norvegicus [11]): 12
Mean no. of revertants (Rattus norvegicus [12]): 13
Mean no. of revertants (Rattus norvegicus [13]): 10

pIC50 [1]: 4.72
SMILES: COC(=O)C1CC(=O)N(c2cccc(OCc3ccc4ccccc4n3)c2)C1 (centres undefined)
Mean no. of revertants (Rattus norvegicus [14]): 84
Mean no. of revertants (Rattus norvegicus [15]): 10
Mean no. of revertants (Rattus norvegicus [16]): 475
Mean no. of revertants (Rattus norvegicus [17]): 16
Mean no. of revertants (Rattus norvegicus [18]): 10
Mean no. of revertants (Rattus norvegicus [19]): 10
inhibition in vivo at 50 mg/kg (Cavia porcellus): 29%
Mean no. of revertants (Rattus norvegicus [20]): 12
Mean no. of revertants (Rattus norvegicus [21]): 15
Mean no. of revertants (Rattus norvegicus [22]): 421
Mean no. of revertants (Rattus norvegicus [23]): 13

pIC50 [24]: 4.80
SMILES: COC(=O)CCC(=O)Nc1cccc(OCc2nc3ccccc3s2)c1
inhibition in vivo at 50 mg/kg (Cavia porcellus): 63%

pIC50 [25]: 4.77
SMILES: COC(=O)CC(=O)Nc1cccc(OCc2nc3ccccc3s2)c1
inhibition in vivo at 50 mg/kg (Cavia porcellus): 58%

inhibition [4]: < 50%
SMILES: O=C(O)CCC(=O)Nc1cccc(OCc2nc3ccccc3s2)c1
